Results as given in ChEMBL document CHEMBL1127046, “Antitumor agents. 3. Synthesis and biological activity of 4 beta-alkyl derivatives containing hydroxy, amino, and amido groups of 4'-O-demethyl-4-desoxypodophyllotoxin as antitumor agents” (J Med Chem, 1993).

Assays:
[1] = tested on: Lewis lung carcinoma cell line; experiment: Increased life span at the lewis lung dose of 0.77 (mg/kg/day); type: functional, Mus musculus
ACHN = experiment: Inhibition of growth of renal cancer ACHN cell line; type: functional; details: Homo sapiens, read-out: ED50 (the source's name)
Summary of the method: (§1)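 Human tumour cell lines plated and grown 24 h in a CO2 incubator, then exposed to compound for 96 or 4 h. Cells counted by hemocytometer. IC50 is the concentration giving 50% reduction in cell number versus untreated control.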

P388 [2] = experiment: Antitumor activity in vivo expressed as the percentage increase in life span at the P388 dose of 0.8 (mg/kg/day); type: functional, Mus musculus
Summary of the method: (§2)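 P388 leukaemia, 1 × 10^6 cells given sc to male CDF1 mice (5 weeks old) on day 0. Drug was dosed iv on days 1–5 in saline with 3.5% DMSO and 6.5% Tween 80. Groups had 7 mice; controls had 10. ILS was calculated from mean survival time of treated versus control mice, excluding 30-day survivors.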

[3] = Inhibition of growth of renal cancer G-402 cell line; type: functional; details: Homo sapiens, read-out: ED50 (the source's name); summary of the method: as §1
[4] = Inhibition of DNA topoisomerase II from rat liver measured as 50% reduction in the amount of minicircle DNA relative to the control
P388 [5] = experiment: Antitumor activity in vivo expressed as the percentage increase in life span at the P388 dose of 0.4 (mg/kg/day); type: functional, Mus musculus; summary of the method: as §2
P388 [6] = experiment: Antitumor activity in vivo expressed as the percentage increase in life span at the P388 dose of 0.3 (mg/kg/day); type: functional, Mus musculus; summary of the method: as §2
[7] = Inhibition of growth of lung small cell carcinoma RERF-LC-MA cell line; type: functional; details: Homo sapiens; read-out: ED50 (the source's name)
Summary of the method: (§3)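 Cells were seeded and cultured for 24 h, then exposed to drug for 96 or 4 h. Cells were counted by hemocytometer. IC50 is the concentration giving a 50% reduction in cell number relative to control.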

L1210 [8] = experiment: Antitumor activity in vivo expressed as the percentage increase in life span at the dose of 1.3 (mg/kg/day); type: functional, Mus musculus
Homo sapiens = species on record: Homo sapiens; experiment: Inhibition of growth of hepatoma HLE cell line; type: functional; details: read-out: ED50 (the source's name); summary of the method: as §3
[9] = Inhibition of growth of hepatoma HLF cell line; type: functional; details: Homo sapiens, read-out: ED50 (the source's name); summary of the method: as §3
[10] = tested on: Lewis lung carcinoma cell line; experiment: Increased life span at the lewis lung dose of 1.3 (mg/kg/day); type: functional, Mus musculus
[11] = tested on: Lewis lung carcinoma cell line; experiment: Percentage inhibition of tumor growth at the lewis lung dose of 0.3 (mg/kg/ day); type: functional, Mus musculus
Summary of the method: (§4)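 Lewis lung carcinoma fragments (2 mm3) implanted sc into male BDF1 mice (5 weeks) on day 0. Compound given iv on days 4–8, in saline or saline with 3.5% DMSO and 6.5% Tween 80. Seven mice per group, 10 controls. Percent inhibition from mean tumour weight versus control on day 17; p<0.05, 0.01 or 0.001 versus control.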

[12] = tested on: Lewis lung carcinoma cell line; experiment: Percentage inhibition of tumor growth at the lewis lung dose of 2.3 (mg/kg/ day); (p<0001); type: functional, Mus musculus; summary of the method: as §4
SBC-3 = experiment: Inhibition of growth of lung small cell carcinoma SBC-3 cell line; type: functional; details: Homo sapiens, read-out: ED50 (the source's name); summary of the method: as §1
[13] = tested on: Lewis lung carcinoma cell line; experiment: Increased life span at the lewis lung dose of 0.25 (mg/kg/day); type: functional, Mus musculus
Tubulin = Tubulin (Bos taurus, UniProt Q6B856+Q862L2+Q862F3); experiment: Drug concentration needed to produce a 50% reduction of bovine brain tubulin polymerization relative to the control
L1210 [14] = experiment: The number of mice survived for 30 days at the dose of 1.3 (mg/kg/day); type: functional, Mus musculus
P388 [15] = experiment: Cytotoxicity against P388 leukemia; type: functional, cell-based; details: Mus musculus
[16] = Inhibition of growth of colon carcinoma COLO 2-1 cell line; type: functional; details: Homo sapiens, read-out: ED50 (the source's name); summary of the method: as §3
[17] = Inhibition of growth of lung non-small cell carcinoma PC-7 cell line; type: functional; details: Homo sapiens, read-out: ED50 (the source's name); summary of the method: as §3
[18] = tested on: Lewis lung carcinoma cell line; experiment: Mean body weight change after inoculation of 3.2 x 10 e 5 cells iv and administration of compounds iv from days 1-5 at the dose of 0.25 (mg/kg/day); type: functional, Mus musculus
Summary of the method: (§5)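 Male BDF1 mice (5 weeks) given 3.2 x 10^5 Lewis lung carcinoma cells iv on day 0, then dosed iv on days 1–5. Seven mice per group, 14 controls. Mean body weight change (g) taken from day 0 to day 6.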

COLO 320DM [19] = experiment: Inhibition of growth of colon carcinoma COLO 320DM cell line; type: functional; details: Homo sapiens, read-out: ED50 (the source's name); summary of the method: as §3
[20] = tested on: Lewis lung carcinoma cell line; experiment: Mean body weight change after inoculation of 3.2 x 10 e 5 cells iv and administration of compounds iv from days 1-5 at the dose of 1.3 (mg/kg/day); type: functional, Mus musculus; summary of the method: as §5
[21] = tested on: Lewis lung carcinoma cell line; experiment: Percentage inhibition of tumor growth at the lewis lung dose of 1.3 (mg/kg/ day); (p<0001); type: functional, Mus musculus; summary of the method: as §4
A549 = experiment: Inhibition of growth of lung non-small cell carcinoma A-549 cell line; type: functional; details: Homo sapiens, read-out: ED50 (the source's name); summary of the method: as §3
[22] = tested on: Lewis lung carcinoma cell line; experiment: Mean body weight change after inoculation of 3.2 x 10 e 5 cells iv and administration of compounds iv from days 1-5 at the dose of 0.77 (mg/kg/day); type: functional, Mus musculus; summary of the method: as §5
[23] = tested on: Lewis lung carcinoma cell line; experiment: Increased life span at the lewis lung dose of 0.44 (mg/kg/day); type: functional, Mus musculus
[24] = tested on: Lewis lung carcinoma cell line; experiment: Mean body weight change after inoculation of 3.2 x 10 e 5 cells iv and administration of compounds iv from days 1-5 at the dose of 0.44 (mg/kg/day); type: functional, Mus musculus; summary of the method: as §5
L1210 [25] = experiment: The number of mice survived for 30 days at the dose of 2.5 (mg/kg/day); type: functional, Mus musculus
[26] = tested on: Lewis lung carcinoma cell line; experiment: Increased life span at the dose of 7 (mg/kg/day); type: functional, Mus musculus
P388 [27] = experiment: Antitumor activity in vivo expressed as the percentage increase in life span at the P388 dose of 1.3 (mg/kg/day); type: functional, Mus musculus; summary of the method: as §2
[28] = tested on: Lewis lung carcinoma cell line; experiment: Percentage inhibition of tumor growth at the Lewis lung dose of 4 (mg/kg/ day); type: functional, Mus musculus; summary of the method: as §4
[29] = tested on: Lewis lung carcinoma cell line; experiment: Increased life span at the dose of 4 (mg/kg/day) (number of survivors); type: functional, Mus musculus
[30] = tested on: Lewis lung carcinoma cell line; experiment: Increased life span at the dose of 1.3 (mg/kg/day); type: functional, Mus musculus
[31] = tested on: Lewis lung carcinoma cell line; experiment: Mean body weight change after inoculation of 3.2 x 10 e 5 cells iv and administration of compounds iv from days 1-5 at the dose of 4 (mg/kg/day); type: functional, Mus musculus; summary of the method: as §5
[32] = tested on: Lewis lung carcinoma cell line; experiment: Percentage inhibition of tumor growth at the Lewis lung dose of 2.3 (mg/kg/ day); type: functional, Mus musculus; summary of the method: as §4
[33] = tested on: Lewis lung carcinoma cell line; experiment: Percentage inhibition of tumor growth at the Lewis lung dose of 1.3 (mg/kg/ day); type: functional, Mus musculus; summary of the method: as §4
[34] = tested on: Lewis lung carcinoma cell line; experiment: Increased life span at the dose of 2.3 (mg/kg/day); type: functional, Mus musculus
[35] = tested on: Lewis lung carcinoma cell line; experiment: Increased life span at the dose of 0.77 (mg/kg/day); type: functional, Mus musculus
[36] = tested on: Lewis lung carcinoma cell line; experiment: Mean body weight change after inoculation of 3.2 x 10 e 5 cells iv and administration of compounds iv from days 1-5 at the dose of 2.3 (mg/kg/day); type: functional, Mus musculus; summary of the method: as §5
COLO 320DM [37] = experiment: Inhibition of growth of colon cancer COLO 320DM cell line; type: functional; details: Homo sapiens, read-out: ED50 (the source's name); summary of the method: as §3
P388 [38] = experiment: Antitumor activity in vivo expressed as the percentage increase in life span at the P388 dose of 2.3 (mg/kg/day); type: functional, Mus musculus; summary of the method: as §2
[39] = tested on: Lewis lung carcinoma cell line; experiment: Mean body weight change after inoculation of 3.2 x 10 e 5 cells iv and administration of compounds iv from days 1-5 at the dose of 7 (mg/kg/day); type: functional, Mus musculus; summary of the method: as §5
L1210 [40] = experiment: Antitumor activity in vivo expressed as the percentage increase in life span at the dose of 2.5 (mg/kg/day); type: functional, Mus musculus
L1210 [41] = experiment: The number of mice survived for 30 days at the dose of 40 (mg/kg/day); type: functional, Mus musculus
L1210 [42] = experiment: Antitumor activity in vivo expressed as the percentage increase in life span at the dose of 40 (mg/kg/day); type: functional, Mus musculus

COc1cc([C@@H]2c3cc4c(cc3[C@@H](CCN3CCN(C)CC3)C3COC(=O)[C@@H]32)OCO4)cc(OC)c1O.Cl.Cl (some centres undefined)
ILS max [1]: 91% | EC50 (ACHN): 2 µg/mL | ILS max (P388 [2]): 182% | EC50 [3]: 0.25 µg/mL | IC50 [4]: 33.6 µM | ILS max (P388 [5]): 112% | ILS max (P388 [6]): 67% | EC50 [7]: 5.8 µg/mL | ILS max (L1210 [8]): 140% | EC50 (Homo sapiens): 0.13 µg/mL | EC50 [9]: 1.6 µg/mL | ILS max [10]: 127% | Inhibition [11]: 37% | Inhibition [12]: 96% | EC50 (SBC-3): 0.28 µg/mL | ILS max [13]: 24% | IC50 (Tubulin): > 132 µM | Survivors (L1210 [14]): 1 | IC50 (P388 [15]): 0.003 µM | EC50 [16]: 9.3 µg/mL | EC50 [17]: 2.9 µg/mL | bwc [18]: 0.9 g | EC50 (COLO 320DM [19]): 0.99 µg/mL | bwc [20]: -3.3 g | Inhibition [21]: 81% | EC50 (A549): 0.76 µg/mL | bwc [22]: -0.9 g | ILS max [23]: 67% | bwc [24]: 0.3 g

COc1cc([C@@H]2c3cc4c(cc3[C@@H](CCN3CCC(N5CCCCC5)CC3)C3COC(=O)[C@@H]32)OCO4)cc(OC)c1O.Cl.Cl (some centres undefined)
EC50 (ACHN): 1.1 µg/mL | ILS max (P388 [2]): 143% | Survivors (L1210 [25]): 6 | EC50 [3]: 0.18 µg/mL | IC50 [4]: 29.8 µM | EC50 [7]: 35 µg/mL | ILS max [26]: -44% | ILS max (P388 [27]): 202% | Inhibition [28]: 91% | EC50 (Homo sapiens): 0.31 µg/mL | EC50 [9]: 2.7 µg/mL | ILS max [29]: -13% | ILS max [30]: 63% | EC50 (SBC-3): 0.16 µg/mL | bwc [31]: -1.6 g | IC50 (Tubulin): > 167 µM | IC50 (P388 [15]): 0.0033 µM | Inhibition [32]: 50% | EC50 [16]: 13 µg/mL | Inhibition [33]: 40% | ILS max [34]: 133% | EC50 [17]: 4 µg/mL | ILS max [35]: 43% | bwc [36]: -0.5 g | EC50 (A549): 1 µg/mL | bwc [22]: 0.3 g | EC50 (COLO 320DM [37]): 2.1 µg/mL | ILS max (P388 [38]): 231% | bwc [39]: -4.1 g | ILS max (L1210 [40]): 102%

COc1cc([C@@H]2c3cc4c(cc3[C@@H](CCN(C)N(C)C)C3COC(=O)[C@@H]32)OCO4)cc(OC)c1O.Cl (some centres undefined)
Survivors (L1210 [41]): 6 | IC50 [4]: 58.3 µM | IC50 (Tubulin): > 100 µM | IC50 (P388 [15]): 0.02 µM | ILS max (L1210 [42]): 74%
